An excerpt weighted towards active compounds, which were near 3.6% of everything screened.
SENP1 inh: blocks the human SENP1 SUMO protease catalytic domain | 0.21% of 360,000 active | AID 624204 | recombinant SENP1 catalytic domain, CyPet-SUMO1-YPet FRET cleavage | Q9P0U3 | inhibition, % at 10 µM;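 active = inhibition at least 30% at 10 µM, raw YFP signal under a set limit, fluorescence ratio 0.5 to 1.5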
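system = hSENP1 catalytic domain, recombinant | reagent = SFCypet-SUMO1-SFYpet substrate at 25 nM | doses = one dose per compound, 10 µM, 0.5% DMSO | incubation = enzyme reaction for 50 min at room temperature, dark | measured by = FRET, CFP and YFP emission | controls = no-enzyme low, enzyme-DMSO high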
NadD block: NadD (S. aureus) enzyme inhibition | 0.78% of 360,000 active | purified NadD enzyme, colorimetric absorbance read-out | inhibition, % at 20 µM; in the data active = inhibition above about 26%
ATG4B inhibitor: ATG4B (human) cysteine protease inhibition; ATG4B cleavage of LC3-PLA2, NBD-HPC fluorescence, 1 h; Q9Y4P1; inhibition, % at 8.33 µM; 0.51% of 340,000 active; in the data active = inhibition above about 40%
NR3A LBD binder: modulators (binders) of human NR3A ligand-binding domain; AID 1259313; NR3A LBD differential scanning fluorimetry, Tm shift; 0% = protein alone, 100% = glycine-bound protein; Tm shift relative to glycine control, % at 25 µM; 2.5% of 340,000 active;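 active = melting temperature shift of at least 10% of the positive control shift, at one fixed dose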
UCH37 inh: human UCH37 deubiquitinating enzyme inhibition. purified proteasome/UCH37, Ub-AMC cleavage fluorescence. inhibition, % (test concentration not listed). 0.33% of 330,000 active. AID 588478;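 active = mean inhibition over replicate wells above about 20%, limit read from the data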
Target sequence (Q9Y5K5 whole entry, looked up): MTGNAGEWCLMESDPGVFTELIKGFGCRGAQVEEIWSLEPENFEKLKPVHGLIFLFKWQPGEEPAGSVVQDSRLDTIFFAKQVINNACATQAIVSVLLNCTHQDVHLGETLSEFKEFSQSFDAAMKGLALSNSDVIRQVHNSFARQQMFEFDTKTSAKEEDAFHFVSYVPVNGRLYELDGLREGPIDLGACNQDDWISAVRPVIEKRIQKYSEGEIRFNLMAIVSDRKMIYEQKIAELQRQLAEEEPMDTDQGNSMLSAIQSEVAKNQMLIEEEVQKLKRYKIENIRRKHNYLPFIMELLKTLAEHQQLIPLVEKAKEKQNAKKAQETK
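assay system = human UCH37 enzyme supplied as purified proteasome complex | amount = proteasome at 0.15 nM in the dispensed enzyme solution | schedule = 30 min compound-proteasome preincubation then 25 min substrate reaction, room temperature | measured by = fluorescence, ex 355 nm, em 460 nm | benchmarks = no-proteasome wells (full inhibition) and compound-free wells (no inhibition)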
NadD conf: confirmation of Staphylococcus aureus NadD inhibitors | shares compounds with NadD block | purified S. aureus NadD, colorimetric enzyme assay | inhibition, % at 20 µM | 13% of 2,000 active | AID 624309; in the data active = inhibition mostly above about 42%, no sharp cut-off; inactive = mostly below about 42%
A number is an active result; – = inactive; · = no result shown.

SMILES | SENP1 inh | NadD block | ATG4B inhibitor | NR3A LBD binder | UCH37 inh | NadD conf
CC(=NNC(=S)NCc1ccccc1)c1ccc(C)o1 | · | · | · | · | – | ·
CCOC(=O)C1=C(O)/C(=C/c2ccc(CNC(=O)C(=O)Nc3ccc(C)cc3)o2)N=C1C | – | 46 | – | – | – | –
O=c1nc2s/c(=C\c3ccc(-c4ccccc4[N+](=O)[O-])o3)c(=O)n2nc1-c1ccccc1 | – | 36 | – | – | · | –
COc1cccc(C=Nn2nnnc2N)c1 | · | · | · | · | – | ·
NC(=O)[C@H]1CC2(CC(c3cccc(NC(=O)COc4ccc(Cl)cc4)c3)=NO2)CN1C(=O)c1ccccc1C(=O)c1ccccc1 (some centres not stated) | – | 31 | – | – | – | –
Cc1ccc(C)c(N(CC(=O)NC2CCCC2)C(=O)c2cc3cc4cccc(C)c4nc3s2)c1 | – | 32 | – | – | – | –
NC(CSC(c1ccccc1)(c1ccccc1)c1ccccc1)C(=O)O (configuration not stated) | – | – | – | – | · | ·
COc1cc(C2C(C#N)=C(N)Oc3c2ccc2ccccc32)ccc1OCC(=O)Nc1cccc(C)c1 (configuration not stated) | – | 30 | – | – | – | –
O=c1[nH]c(CN2CCN(c3ccc(O)cc3)CC2)nc2scc(-c3ccc(Cl)cc3)c12 | – | 37 | – | – | – | –
O=C(CNc1ccccc1)N/N=C/c1ccc2c(c1)OCO2 | – | – | – | – | · | ·
NC(=O)[C@H]1CC2(CC(c3cccc(NC(=O)COc4ccc(Cl)cc4)c3)=NO2)CN1C(=O)c1ccc(Cl)cc1 (some centres not stated) | – | 40 | – | – | – | –
COc1ccc(-n2c(N)c(C(=O)NCc3ccco3)c3nc4ccccc4nc32)cc1 | – | – | – | – | – | ·
CC(=NNc1cccc2cccnc12)c1ccc(N)cc1 | · | · | · | · | – | ·
N#C/C(=C\c1ccc(Oc2ccc(C(F)(F)F)cc2[N+](=O)[O-])cc1)c1nc2ccccc2[nH]1 | – | 40 | – | – | – | –
CN1CCc2c(sc(/N=C/c3c[nH]c4ccccc34)c2C#N)C1 | – | 44 | – | – | · | –
COc1cc(C=NNC(=O)c2cn(-c3cccc(C)n3)cn2)ccc1O | · | · | · | · | – | ·
[O-][n+]1ccccc1/C=C/c1ccccc1 | – | – | – | – | – | ·
O=C(/C=C/c1ccc2ccccc2c1)c1ccoc1 | – | 30 | – | – | – | –
Cc1ccc(C(=O)NN2CC(O)=C(c3nc(-c4cccc([N+](=O)[O-])c4)cs3)C2=N)cc1 | – | 33 | – | – | – | –
Cc1ccccc1N(C(=O)Cc1ccsc1)C(C(=O)NC1CCCCC1)c1ccc(F)cc1 (configuration not stated) | – | 31 | – | – | – | –
Clc1ccc(CON=Cc2c(-c3ccccc3)nc3n2CCS3)c(Cl)c1 | · | · | · | · | – | ·
C/C(=N/Nc1ccnc2cc(Cl)ccc12)c1ccc(N)cc1 | – | – | – | – | · | ·
COC(=O)c1nn(-c2ccccc2)c(Sc2ccc(Br)cc2)c1C=NO | · | · | · | · | – | ·
CC(=O)c1cccc(NC(=O)CC2S/C(=N/N=Cc3cccs3)NC2=O)c1 (configuration not stated) | · | · | · | · | – | ·
Cc1ccc(OCC(=O)Nc2ccc(N3CCCC3)cc2)cc1C | – | 32 | – | – | – | –
COc1cccc(-c2nnc(NC(=O)c3ccc4ncsc4c3)o2)c1 | – | 31 | – | – | – | –
Cc1ccccc1Nc1nc(-c2sc(NC(=O)c3ccco3)nc2C)cs1 | – | 32 | – | – | – | –
CCOc1ccc(Br)cc1S(=O)(=O)Nc1ccc(C(=O)OCC(=O)Nc2ccc(C#N)cc2)cc1 | – | 34 | – | 14 | – | –

Screening results (PubChem)
